Measurements taken from ChEMBL document CHEMBL2417474, “Synthesis, antiproliferative and anti-inflammatory activities of some novel 6-aryl-2-(p-(methanesulfonyl)phenyl)-4,5-dihydropyridazi-3(2H)-ones” (Eur J Med Chem, 2013).

Legend:
Type in all cases: functional
M14 = assay: Growth inhibition of human M14 cells after 48 hrs by sulforhodamine B assay; details: M14, 48 h
Procedure, shortened: (§1)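 NCI 60-cell-line panel grown in RPMI-type medium with 5% fetal calf serum and 2 mM L-glutamine. Cells preincubated 24 h, then exposed continuously for 48 h to compound in DMSO at 10^-4 to 10^-8 M (five 10-fold levels). Growth read by SRB protein stain. GI50 is the concentration giving a 50% reduction in net protein increase relative to control cells.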

T47D = assay: Growth inhibition of human T47D cells assessed as cell growth at 10 uM after 48 hrs by sulforhodamine B assay; details: read-out: Activity
Procedure, shortened: (§2)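 Single-dose NCI screen. Tumor lines were cultured in medium with 5% fetal calf serum and 2 mM L-glutamine, preincubated 24 h, then given compound in DMSO. After 48 h continuous exposure, cell growth was estimated by sulforhodamine B protein assay.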

[1] = Growth inhibition of human NCI-ADR-RES cells assessed as cell growth at 10 uM after 48 hrs by sulforhodamine B assay; details: read-out: Activity
SK-MEL-2 [2] = assay: Growth inhibition of human SK-MEL-2 cells assessed as cell growth at 10 uM after 48 hrs by sulforhodamine B assay; details: SK-MEL-2, 48 h, read-out: Activity
HL-60(TB) = assay: Growth inhibition of human HL-60(TB) cells after 48 hrs by sulforhodamine B assay; details: HL-60, 48 h
Procedure, shortened: (§3)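 Part of the NCI 60-cell-line panel. Cells were grown in 1640 medium with 5% fetal calf serum and 2 mM L-glutamine, then preincubated 24 h before compound was added. Compounds in DMSO were tested at five concentrations (100, 10, 1, 0.1, 0.01 µM) with 48 h continuous exposure. Read-out was SRB protein staining; GI50 is the concentration halving the net protein increase versus control.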

Malme-3M = assay: Growth inhibition of human MALME-3M cells after 48 hrs by sulforhodamine B assay; procedure, shortened: as §1
ACHN = assay: Growth inhibition of human ACHN cells assessed as cell growth at 10 uM after 48 hrs by sulforhodamine B assay; details: read-out: Activity
[3] = Growth inhibition of human HCC2998 cells after 48 hrs by sulforhodamine B assay; details: HCC 2998, 48 h; procedure, shortened: as §1
K562 = assay: Growth inhibition of human K562 cells assessed as cell growth at 10 uM after 48 hrs by sulforhodamine B assay; details: K562, 48 h, read-out: Activity
SF-539 [4] = assay: Growth inhibition of human SF539 cells after 48 hrs by sulforhodamine B assay; details: SF-539, 48 h
Procedure, shortened: (§4)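 NCI 60-cell-line panel. Cells were grown in medium with 5% fetal calf serum and 2 mM L-glutamine, then preincubated 24 h in plates. Compounds were added from DMSO at five 10-fold concentrations from 100 to 0.01 µM and left on cells continuously for 48 h. Cell growth was read by sulforhodamine B protein stain. GI50 is the concentration that halves net protein increase relative to control cells.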

SK-MEL-2 [5] = assay: Growth inhibition of human SK-MEL-2 cells after 48 hrs by sulforhodamine B assay; details: SK-MEL-2, 48 h; procedure, shortened: as §4
HT-29 [6] = assay: Growth inhibition of human HT-29 cells after 48 hrs by sulforhodamine B assay; details: HT-29, 48 h; procedure, shortened: as §1
SN12C = assay: Growth inhibition of human SN12C cells after 48 hrs by sulforhodamine B assay; procedure, shortened: as §3
SF-539 [7] = assay: Growth inhibition of human SF539 cells assessed as cell growth at 10 uM after 48 hrs by sulforhodamine B assay; details: SF-539, 48 h, read-out: Activity
BT-549 = assay: Growth inhibition of human BT549 cells after 48 hrs by sulforhodamine B assay; details: BT-549, 48 h; procedure, shortened: as §1
UO-31 = assay: Growth inhibition of human UO31 cells assessed as cell growth at 10 uM after 48 hrs by sulforhodamine B assay; details: UO-31, 48 h, read-out: Activity; procedure, shortened: as §2
TK-10 [8] = assay: Growth inhibition of human TK10 cells assessed as cell growth at 10 uM after 48 hrs by sulforhodamine B assay; details: TK-10, 48 h, read-out: Activity; procedure, shortened: as §2
MDA-MB-468 = assay: Growth inhibition of human MDA-MB-468 cells after 48 hrs by sulforhodamine B assay; details: MDA-MB-468, 48 h; procedure, shortened: as §4
MDA-MB-435 = assay: Growth inhibition of human MDA-MB-435 cells assessed as cell growth at 10 uM after 48 hrs by sulforhodamine B assay; details: MDA-MB-435, 48 h, read-out: Activity
[9] = Growth inhibition of human HCC2998 cells assessed as cell growth at 10 uM after 48 hrs by sulforhodamine B assay; details: HCC 2998, 48 h, read-out: Activity
SNB-75 [10] = assay: Growth inhibition of human SNB75 cells assessed as cell growth at 10 uM after 48 hrs by sulforhodamine B assay; details: SNB-75, 48 h, read-out: Activity
SK-OV-3 = assay: Growth inhibition of human SKOV3 cells after 48 hrs by sulforhodamine B assay; details: SK-OV-3, 48 h; procedure, shortened: as §4
SNB-75 [11] = assay: Growth inhibition of human SNB75 cells after 48 hrs by sulforhodamine B assay; details: SNB-75, 48 h; procedure, shortened: as §4
SF-295 = assay: Growth inhibition of human SF295 cells after 48 hrs by sulforhodamine B assay; details: SF-295, 48 h; procedure, shortened: as §4
TK-10 [12] = assay: Growth inhibition of human TK10 cells after 48 hrs by sulforhodamine B assay; details: TK-10, 48 h
Procedure, shortened: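 NCI 60-line panel. Cells were grown in medium with 5% fetal calf serum and 2 mM L-glutamine and preincubated 24 h in plates. Compound in DMSO was added at 10^-4 to 10^-8 M (five 10-fold levels), with continuous exposure for 48 h. Growth was read by SRB protein staining. GI50 is the concentration giving 50% reduction in net protein increase versus control cells.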

DU-145 = assay: Growth inhibition of human DU145 cells assessed as cell growth at 10 uM after 48 hrs by sulforhodamine B assay; details: DU-145, 48 h, read-out: Activity
HT-29 [13] = assay: Growth inhibition of human HT-29 cells assessed as cell growth at 10 uM after 48 hrs by sulforhodamine B assay; details: HT-29, 48 h, read-out: Activity
IGROV-1 = assay: Growth inhibition of human IGROV1 cells assessed as cell growth at 10 uM after 48 hrs by sulforhodamine B assay; details: IGROV-1, 48 h, read-out: Activity
[14] = read-out: LC50 (the source's name)

SMILES: Cc1ccc(C2=NN(c3ccc(S(C)(=O)=O)cc3)C(=O)CC2)cc1
- GI50 (M14): 0.38 µM
- TGI (M14): > 100 µM
- CC50 (M14; [14]): > 100 µM
- growth at 10 µM (T47D): 32.7%
- growth at 10 µM [1]: 6.72%
- growth at 10 µM (SK-MEL-2 [2]): 6.35%
- GI50 (HL-60(TB)): 0.4 µM
- TGI (HL-60(TB)): 2.58 µM
- CC50 (HL-60(TB); [14]): > 100 µM
- TGI (Malme-3M): > 100 µM
- CC50 (Malme-3M; [14]): > 100 µM
- growth at 10 µM (ACHN): 54.5%
- GI50 [3]: 2.75 µM
- TGI [3]: > 100 µM
- CC50 [3, 14]: > 100 µM
- growth at 10 µM (K562): 11.7%
- GI50 (SF-539 [4]): 1.02 µM
- TGI (SF-539 [4]): 17.4 µM
- CC50 (SF-539 [4]; [14]): > 100 µM
- GI50 (SK-MEL-2 [5]): 0.43 µM
- LC50 (SK-MEL-2 [5]): > 100 µM
- TGI (SK-MEL-2 [5]): > 100 µM
- GI50 (HT-29 [6]): 0.33 µM
- LC50 (50% lethal concentration) (HT-29 [6]): > 100 µM
- TGI (HT-29 [6]): 10 µM
- LC50 (SN12C): > 100 µM
- growth at 10 µM (SF-539 [7]): -7.93%
- GI50 (BT-549): 0.6 µM
- TGI (BT-549): > 100 µM
- CC50 (BT-549; [14]): > 100 µM
- growth at 10 µM (UO-31): 41.1%
- growth at 10 µM (TK-10 [8]): 67%
- GI50 (MDA-MB-468): 1.23 µM
- LC50 (concentration killing 50% of cells) (MDA-MB-468): > 100 µM
- TGI (MDA-MB-468): 4.86 µM
- growth at 10 µM (MDA-MB-435): -61.2%
- growth at 10 µM [9]: 47.2%
- growth at 10 µM (SNB-75 [10]): 8.1%
- GI50 (SK-OV-3): 1.15 µM
- LC50 (SK-OV-3): > 100 µM
- TGI (SK-OV-3): 20.7 µM
- GI50 (SNB-75 [11]): 0.54 µM
- TGI (SNB-75 [11]): > 9.25 µM
- CC50 (SNB-75 [11]; [14]): > 100 µM
- GI50 (SF-295): 0.4 µM
- LC50 (concentration killing 50% of cells present at start) (SF-295): > 100 µM
- TGI (SF-295): 5.36 µM
- GI50 (TK-10 [12]): 7.69 µM
- TGI (TK-10 [12]): > 100 µM
- CC50 (TK-10 [12]; [14]): > 100 µM
- growth at 10 µM (DU-145): 6.77%
- growth at 10 µM (HT-29 [13]): 11.1%
- growth at 10 µM (IGROV-1): 59.2%
